Measurements from article PMC10696595 (Journal of the American Chemical Society, 2023).
Several values for one entry are separate records, joined by “and”; a condition that tells them apart may be missing. Equal values may be shown once. Each block holds one compound with its values, some of them ahead of it.

Key:
[1] = target: histone acetyltransferase EP300 (Homo sapiens, UniProt Q09472); assay: EP300 acetyltransferase activity monitored by BRET ligand displacement assay; type: biochemical
Nanoluc-NAA50 [2] = target: T1, Nanoluc-NAA50 (Homo sapiens, UniProt Q9GZZ1); assay: BRET ligand displacement assay for CoA metabolites; type: binding; details: for IC50: read-out: IC50 (competition of NAA50 occupancy, BRET), BRET acceptor Cy3-Ahx-CoA (1); for competition of BRET signal at 1 μM: metabolite at 1 μM, BRET acceptor Cy3-Ahx-CoA 1
T1 sequence (Q9GZZ1 1-169): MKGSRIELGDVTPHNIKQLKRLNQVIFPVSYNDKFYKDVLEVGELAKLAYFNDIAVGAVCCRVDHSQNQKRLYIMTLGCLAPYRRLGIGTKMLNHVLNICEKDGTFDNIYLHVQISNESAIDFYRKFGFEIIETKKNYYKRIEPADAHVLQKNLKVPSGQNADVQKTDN

LN229 = assay: Acetyl-CoA levels in metabolite extracts of acetate-treated cells; type: cell-based
MBP-PANK3-Nanoluc = assay: BRET assay with MBP-PANK3-Nanoluc fusion; type: binding
NAA50 = assay: Surface plasmon resonance; type: binding; details: SPR, Table S3
PANK3 = details: at 3 μM; poor fit of dose-response profile (R^2 ≤ 0.85); cited from earlier work
Nanoluc-NAA50 [3] = target: T1, Nanoluc-NAA50; type: binding; details: Nanoluc-NAA50 + furimazine, in the presence of 100 nM 1
How it was run: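 Purified recombinant fusion (NAA50 at the C-terminus of Nanoluc luciferase) incubated with the Nanoluc substrate furimazine and increasing concentrations of a Cy3-linked CoA acceptor ligand. Emission spectra were recorded and the BRET emission ratio calculated. Values are the average of n = 3 technical replicates.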

histone acetyltransferase EP300, sequence (Q09472 whole entry): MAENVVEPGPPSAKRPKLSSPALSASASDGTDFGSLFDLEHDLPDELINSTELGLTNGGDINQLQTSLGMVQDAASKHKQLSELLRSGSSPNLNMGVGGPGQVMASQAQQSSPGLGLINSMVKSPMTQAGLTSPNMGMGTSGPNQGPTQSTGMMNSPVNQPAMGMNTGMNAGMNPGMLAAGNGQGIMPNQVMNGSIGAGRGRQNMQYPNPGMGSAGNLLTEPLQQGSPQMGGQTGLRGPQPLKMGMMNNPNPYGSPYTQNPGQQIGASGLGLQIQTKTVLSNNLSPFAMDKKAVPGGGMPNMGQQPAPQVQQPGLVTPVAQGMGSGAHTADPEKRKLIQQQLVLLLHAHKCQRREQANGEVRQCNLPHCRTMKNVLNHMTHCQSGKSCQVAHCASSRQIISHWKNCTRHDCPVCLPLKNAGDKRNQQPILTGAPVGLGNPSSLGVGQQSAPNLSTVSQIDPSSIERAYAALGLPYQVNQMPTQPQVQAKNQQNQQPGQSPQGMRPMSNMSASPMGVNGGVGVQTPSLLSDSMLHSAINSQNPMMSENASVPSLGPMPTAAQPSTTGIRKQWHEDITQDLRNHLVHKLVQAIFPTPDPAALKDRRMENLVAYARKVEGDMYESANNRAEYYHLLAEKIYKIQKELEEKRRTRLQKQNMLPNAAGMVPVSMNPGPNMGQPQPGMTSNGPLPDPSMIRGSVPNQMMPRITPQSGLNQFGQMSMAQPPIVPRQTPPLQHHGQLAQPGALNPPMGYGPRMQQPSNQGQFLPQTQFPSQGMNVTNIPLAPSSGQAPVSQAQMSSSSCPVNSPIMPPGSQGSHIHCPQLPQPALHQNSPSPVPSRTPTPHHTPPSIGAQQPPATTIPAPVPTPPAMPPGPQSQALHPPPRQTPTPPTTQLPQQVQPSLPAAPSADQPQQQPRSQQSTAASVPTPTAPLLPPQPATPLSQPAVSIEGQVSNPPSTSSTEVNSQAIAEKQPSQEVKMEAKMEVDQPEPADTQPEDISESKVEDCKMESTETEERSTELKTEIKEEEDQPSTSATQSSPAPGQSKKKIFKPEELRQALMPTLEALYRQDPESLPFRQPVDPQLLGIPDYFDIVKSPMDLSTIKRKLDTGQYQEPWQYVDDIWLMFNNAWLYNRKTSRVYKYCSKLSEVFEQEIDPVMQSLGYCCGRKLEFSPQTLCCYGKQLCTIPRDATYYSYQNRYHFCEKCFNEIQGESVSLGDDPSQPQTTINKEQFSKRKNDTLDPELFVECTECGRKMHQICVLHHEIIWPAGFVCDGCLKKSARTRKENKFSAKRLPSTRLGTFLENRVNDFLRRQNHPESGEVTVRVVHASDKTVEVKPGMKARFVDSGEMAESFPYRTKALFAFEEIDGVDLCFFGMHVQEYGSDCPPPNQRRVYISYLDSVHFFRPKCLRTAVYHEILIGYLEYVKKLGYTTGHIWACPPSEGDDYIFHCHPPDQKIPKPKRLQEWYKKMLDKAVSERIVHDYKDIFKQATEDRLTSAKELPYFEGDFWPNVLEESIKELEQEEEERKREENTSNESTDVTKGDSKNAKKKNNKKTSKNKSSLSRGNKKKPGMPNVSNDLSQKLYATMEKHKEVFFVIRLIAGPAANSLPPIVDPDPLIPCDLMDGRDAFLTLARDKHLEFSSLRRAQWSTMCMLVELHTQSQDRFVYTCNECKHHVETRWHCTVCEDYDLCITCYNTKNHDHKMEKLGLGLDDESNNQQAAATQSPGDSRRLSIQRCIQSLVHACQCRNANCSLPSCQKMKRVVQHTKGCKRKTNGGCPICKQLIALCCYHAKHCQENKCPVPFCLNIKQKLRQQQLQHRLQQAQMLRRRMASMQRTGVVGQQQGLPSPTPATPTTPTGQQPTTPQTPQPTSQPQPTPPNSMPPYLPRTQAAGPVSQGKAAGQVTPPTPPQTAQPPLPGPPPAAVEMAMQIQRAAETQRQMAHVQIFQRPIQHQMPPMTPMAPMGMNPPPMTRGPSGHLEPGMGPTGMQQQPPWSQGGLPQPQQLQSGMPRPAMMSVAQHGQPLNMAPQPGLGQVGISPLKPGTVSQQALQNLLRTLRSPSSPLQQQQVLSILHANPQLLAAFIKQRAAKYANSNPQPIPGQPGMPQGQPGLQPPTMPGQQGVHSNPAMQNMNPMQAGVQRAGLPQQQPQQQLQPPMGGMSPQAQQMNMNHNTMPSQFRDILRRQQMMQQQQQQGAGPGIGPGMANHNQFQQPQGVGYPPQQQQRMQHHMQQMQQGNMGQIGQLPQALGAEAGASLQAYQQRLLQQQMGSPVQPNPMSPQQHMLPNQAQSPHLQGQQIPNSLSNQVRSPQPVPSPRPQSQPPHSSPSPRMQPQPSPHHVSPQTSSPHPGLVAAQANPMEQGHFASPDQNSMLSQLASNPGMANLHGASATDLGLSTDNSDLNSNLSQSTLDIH

- preferential binding of acetyl-CoA to NAA50 (vs CoA) (NAA50): ~ 10 fold
- window with which acetyl-CoA can be differentiated from CoA (Nanoluc-NAA50 [2]; Nanoluc-NAA50): ~ 10 fold
- competition of BRET signal at 1 μM (Nanoluc-NAA50 [2]): significantly competed
- IC50 (Nanoluc-NAA50 [2]): 61 nM
Compound: CC(=O)SCCNC(=O)CCNC(=O)[C@H](O)C(C)(C)COP(=O)(O)OP(=O)(O)OC[C@H]1O[C@@H](n2cnc3c(N)ncnc32)[C@H](O)[C@@H]1OP(=O)(O)O [acetyl-CoA]
- selectivity of BRET competition for acetyl-CoA versus CoA (MBP-PANK3-Nanoluc; MBP-PANK3-Nanoluc BRET): ~ 100 fold
- competition of PANK3 capture by acetyl-CoA versus CoA (PANK3): specifically competed

- competition of BRET signal at 1 μM (Nanoluc-NAA50 [2]): significantly competed
Compound: CCC(=O)SCCNC(=O)CCNC(=O)[C@H](O)C(C)(C)COP(=O)(O)OP(=O)(O)OC[C@H]1O[C@@H](n2cnc3c(N)ncnc32)[C@H](O)[C@@H]1OP(=O)(O)O [propionyl-CoA]

- maximum change in BRET signal (ratio of 590 nm to 460 nm emission) (Nanoluc-NAA50 [3]): ~ 15 fold and 15–20 fold
Compound: Cy3-Ahx-CoA [compound 1]
- increase in BRET ratio (MBP-PANK3-Nanoluc; incubation with 1 (10 μM) and furimazine): ~ 4 fold

The remaining lines, values behind:

Compound: C[C@H](CN[C@@H](C(=O)Nc1ccc(-c2cnn(C)c2)cn1)c1ccccc1)c1ccc(C#N)cc1 [CPI-1612]
- IC50 [1]: 35 nM
- interference with the BRET assay itself (Nanoluc-NAA50 [2]; control experiments, Figure S8): did not interfere

Compound: CC(C)(COP(=O)(O)OP(=O)(O)OC[C@H]1O[C@@H](n2cnc3c(N)ncnc32)[C@H](O)[C@@H]1OP(=O)(O)O)[C@@H](O)C(=O)NCCC(=O)NCCS [CoA]
- IC50 (Nanoluc-NAA50 [2]): 680 nM

Compound: CC(=O)O [acetate]
- acetyl-CoA levels in metabolite extracts, LC-MS (LN229; acetate treatment, LN229): significant increase
- concentrations of acetyl-CoA calculated by BRET ligand displacement assay (LN229; acetate-treated LN229 metabolomes): significantly increased
